From PubChem BioAssay
Mcl1 Noxa PPI: Mcl-1/Noxa binding inhibitors, primary screen, biochemical, TR-FRET, 1536-well; Induced myeloid leukemia cell differentiation protein Mcl-1 (Homo sapiens), Q07820; 1.5% of 220,000 active; inhibition, % at 21.7 µM; TR-FRET Mcl-1/Noxa peptide binding, 2 h;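 active = compounds that cut the protein-peptide binding signal by more than 50% relative to plate controls in a single-dose test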;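 also: His-tagged Mcl-1 with rhodamine Noxa BH3 peptide and terbium anti-His antibody; 0% = Mcl-1 plus Noxa peptide wells and 100% = peptide-only wells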
Target sequence (Q07820 whole entry, looked up): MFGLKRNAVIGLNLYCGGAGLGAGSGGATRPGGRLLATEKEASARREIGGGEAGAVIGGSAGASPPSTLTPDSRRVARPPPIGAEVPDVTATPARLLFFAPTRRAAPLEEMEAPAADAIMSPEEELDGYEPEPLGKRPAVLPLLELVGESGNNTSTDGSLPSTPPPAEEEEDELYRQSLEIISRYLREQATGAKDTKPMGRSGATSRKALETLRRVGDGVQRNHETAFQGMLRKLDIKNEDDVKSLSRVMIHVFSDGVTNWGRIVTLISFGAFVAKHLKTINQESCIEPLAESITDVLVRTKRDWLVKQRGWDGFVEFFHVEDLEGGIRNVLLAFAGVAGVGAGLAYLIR
14-3-3 Bad inh: inhibitors of 14-3-3 zeta/Bad binding, primary screen, biochemical, TR-FRET, bovine 14-3-3 zeta | inhibition, % at 21.7 µM | 14-3-3 protein zeta/delta (Bos taurus), P63103 | TR-FRET 14-3-3zeta/Dy647-pBad peptide displacement, 1 h | 0.71% of 220,000 active;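 active = inhibition above about 70%, limit read from the data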;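 also: 0% = full 14-3-3 plus peptide FRET controls and 100% = background without 14-3-3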
Target sequence (P63103 whole entry, looked up): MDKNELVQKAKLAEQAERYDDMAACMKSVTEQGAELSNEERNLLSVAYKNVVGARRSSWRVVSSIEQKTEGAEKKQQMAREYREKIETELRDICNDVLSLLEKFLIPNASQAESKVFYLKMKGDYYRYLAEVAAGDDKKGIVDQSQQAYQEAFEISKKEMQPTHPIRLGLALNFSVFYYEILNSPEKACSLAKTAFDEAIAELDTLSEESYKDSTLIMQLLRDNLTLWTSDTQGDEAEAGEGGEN
Hck Nef HTS: inhibitors of Nef-activated human Hck kinase, primary screen, biochemical, Z-Lyte FRET, 384-well, Hck-YEEI | Recombinant Hck-YEEI plus Nef, Z-Lyte FRET kinase assay | 0.68% of 220,000 active | Tyrosine-protein kinase HCK (Homo sapiens), P08631 | AID 463187, 2010 | inhibition, % at 20 µM;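 active = Hck-Nef kinase inhibition above about 50%, limit read from the data; inactive = inhibition below that limit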;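 also: 0% = DMSO with Hck plus Nef and 100% = Hck alone without Nef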
Bim-Mcl-1: inhibitors of Bim peptide binding to Mcl-1, primary screen, biochemical, bead-based flow cytometry, multiplex; Bim peptide-Mcl-1 binding; Induced myeloid leukemia cell differentiation protein Mcl-1 (Homo sapiens), Q07820; inhibition, % at 10 µM; AID 1009, 2008; 0.1% of 190,000 active; in the data active = inhibition above about 40%;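 also: 0% = no compound tracer wells and 100% = peptide blocker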
Calb biofilm kill: clotrimazole potentiators killing C. albicans biofilm, primary screen, 4-compound mixtures. inhibition, % at 7.6 µM. 0.02% of 120,000 active. C. albicans biofilm persisters + clotrimazole, fluorescence viability; primary screen in compound mixtures of four per well. AID 1242, 2008;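 active = inhibition above 30.3% in the primary screen of four-compound pools, then above 30% when the compound was retested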;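 also: compounds exposed to preformed 24 h biofilms for 48 h; 0% = untreated biofilm control and 100% = clotrimazole plus chlorhexidine kill blank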
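Incubation: 24 h biofilm formation, then 48 h compound exposure, 37 °C | Material: C. albicans biofilms | Buffer or medium: RPMI/MOPS medium, pH 7.0 | Measured by: 2-h Alamar Blue fluorescence, 535/590 nm excitation/emission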
Mcl1 Bid PPI: Mcl-1/Bid binding inhibitors, primary screen, biochemical, TR-FRET, 1536-well. Induced myeloid leukemia cell differentiation protein Mcl-1 (Homo sapiens), Q07820. TR-FRET Mcl-1/Bid-Dy647 peptide binding. inhibition, % at 21.7 µM. 0.97% of 220,000 active;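 active = compounds that cut the binding signal by more than half at the single screening dose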;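 also: His-tagged Mcl-1 with europium anti-His antibody binding Bid BH3 peptide; 0% = Mcl-1 plus peptide wells and 100% = peptide-only wells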
* = called active by the depositor. Hits are enriched below; roughly 3.2% of the tested compounds scored in any of these assays.

`c1ccc(-c2ccccc2OCCOCCN2CCNCC2)cc1` gave Mcl1 Noxa PPI 15, 14-3-3 Bad inh 27, Hck Nef HTS 18, Bim-Mcl-1 1, Calb biofilm kill 3 and Mcl1 Bid PPI 14.
For Oc1ccc(-c2csc(-c3ccccc3)n2)cc1O the results were Mcl1 Noxa PPI 62*, 14-3-3 Bad inh 4, Hck Nef HTS -1, Bim-Mcl-1 0 and Mcl1 Bid PPI -50.
`O=C(Oc1ccc(/C=N/Nc2ccccc2)cc1)c1ccccc1` gave Mcl1 Noxa PPI 7, 14-3-3 Bad inh -7, Hck Nef HTS -2, Bim-Mcl-1 0 and Mcl1 Bid PPI -2.
`Cc1cc2ccccn2c1C(=O)c1ccc(N/N=C/c2ccc(C(=O)O)cc2)c([N+](=O)[O-])c1` gave Mcl1 Noxa PPI 93*, 14-3-3 Bad inh 73*, Hck Nef HTS -15, Calb biofilm kill 3 and Mcl1 Bid PPI 73*.
`CN(C)/C=C1\C(=O)ON=C1c1ccccc1` gave Mcl1 Noxa PPI 1, 14-3-3 Bad inh 6, Hck Nef HTS 23, Bim-Mcl-1 1, Calb biofilm kill 15 and Mcl1 Bid PPI 6.
Screening COCCOC(=O)c1[nH]c2c(c1C)C(=O)CC(c1ccco1)C2 (stereo not drawn) returned Mcl1 Noxa PPI 52*, 14-3-3 Bad inh 13, Hck Nef HTS 5, Bim-Mcl-1 -2 and Mcl1 Bid PPI -2.
For NC(CO)C(=O)NNCc1ccc(O)c(O)c1O (stereo not drawn) the results were Mcl1 Noxa PPI 101*, 14-3-3 Bad inh 50, Hck Nef HTS 11, Bim-Mcl-1 0, Calb biofilm kill 0 and Mcl1 Bid PPI 6.
For COc1ccc(C2Nc3ccccc3C(=O)N2O)cc1OC (stereo not drawn) the results were Mcl1 Noxa PPI -1, 14-3-3 Bad inh -6, Hck Nef HTS 0, Bim-Mcl-1 -3 and Mcl1 Bid PPI 93*.
Screening COc1ccc(/C=N/NC(=O)c2snnc2C)c(OC)c1OC returned Mcl1 Noxa PPI -10, 14-3-3 Bad inh -2, Hck Nef HTS 16, Bim-Mcl-1 0, Calb biofilm kill 12 and Mcl1 Bid PPI 4.
Screening CCCNC(=O)c1ccc(Cn2c(=S)[nH]c3c([nH]c4ccc(OC)cc43)c2=O)cc1 returned Mcl1 Noxa PPI 60*, 14-3-3 Bad inh 7, Hck Nef HTS 9, Bim-Mcl-1 -16, Calb biofilm kill 4 and Mcl1 Bid PPI -1.
`Fc1ccc(Oc2cnns2)cc1` gave Mcl1 Noxa PPI -2, 14-3-3 Bad inh -8, Hck Nef HTS 18, Bim-Mcl-1 -1, Calb biofilm kill 2 and Mcl1 Bid PPI -15.
`COc1ccccc1CNCC(=O)Nc1cc(S(=O)(=O)N2CCCCCC2)ccc1Cl` gave Mcl1 Noxa PPI -68, 14-3-3 Bad inh 15, Hck Nef HTS 6, Calb biofilm kill 17 and Mcl1 Bid PPI 27.
For CCOC(=O)c1ccc(COC(=O)c2ccc3c(c2)-c2ccccc2C3=O)cc1 the results were Mcl1 Noxa PPI -6, 14-3-3 Bad inh 3, Hck Nef HTS 0, Bim-Mcl-1 0 and Mcl1 Bid PPI -14.
COc1ccc2c(c1)S/C(=C\C(=O)c1ccncc1)N2C was read as Mcl1 Noxa PPI 66*, 14-3-3 Bad inh -11, Hck Nef HTS -2, Bim-Mcl-1 7 and Mcl1 Bid PPI -39.
COC(=O)c1cc(NC(=O)Cn2c(=O)cnc3ccccc32)cc(C(=O)OC)c1 was read as Mcl1 Noxa PPI 27, 14-3-3 Bad inh 20, Hck Nef HTS 22, Bim-Mcl-1 1 and Mcl1 Bid PPI 62*.
For CCO[C@@H]1OC(C(=O)N2CCN(Cc3ccccc3)CC2)=C[C@H](C2CC2)[C@H]1CCCO the results were Mcl1 Noxa PPI 42, 14-3-3 Bad inh 0, Hck Nef HTS 9, Bim-Mcl-1 -3, Calb biofilm kill 17 and Mcl1 Bid PPI 87*.
Screening O=C(NC1CCC(O)CC1)c1ccc(-c2ccc([N+](=O)[O-])cc2)o1 (stereo not drawn) returned Mcl1 Noxa PPI 71*, 14-3-3 Bad inh 20, Hck Nef HTS 25, Calb biofilm kill 14 and Mcl1 Bid PPI 25.
Cc1ccc2nc(-c3ccc(NC(=O)CSc4nccc(=O)[nH]4)cc3)sc2c1 was read as Mcl1 Noxa PPI 24, 14-3-3 Bad inh -2, Hck Nef HTS -8, Bim-Mcl-1 -1, Calb biofilm kill 15 and Mcl1 Bid PPI 19.
`O=C(Cn1ccc([N+](=O)[O-])n1)NCc1nc2ccccc2[nH]1` gave Mcl1 Noxa PPI 4, 14-3-3 Bad inh 8, Hck Nef HTS 21, Bim-Mcl-1 -1, Calb biofilm kill -2 and Mcl1 Bid PPI -8.
CCN(CC)CCN1C(=O)C(=O)/C(=C(/O)c2ccc3c(c2)CC(C)O3)C1c1ccc(OC)cc1 (stereo not drawn) was read as Mcl1 Noxa PPI 15, 14-3-3 Bad inh -2, Hck Nef HTS -7, Calb biofilm kill 12 and Mcl1 Bid PPI -17.
Screening NS(=O)(=O)c1cc(C(=O)OCC(=O)Nc2ccc(N3CCCCC3)cc2)ccc1Cl returned Mcl1 Noxa PPI 4, 14-3-3 Bad inh -3, Hck Nef HTS -4, Calb biofilm kill 4 and Mcl1 Bid PPI -19.
`CCc1c(C)c2cc(Cl)c(O)c(CN(CC)CC)c2oc1=O` gave Mcl1 Noxa PPI 4, 14-3-3 Bad inh 6, Hck Nef HTS 115*, Bim-Mcl-1 -1 and Mcl1 Bid PPI -2.
`CCC(C)NC(=O)CSc1n[nH]c(-c2cc(Cl)ccc2OC)n1` (stereo not drawn) gave Mcl1 Noxa PPI -6, 14-3-3 Bad inh -6, Hck Nef HTS 24, Bim-Mcl-1 -4, Calb biofilm kill 3 and Mcl1 Bid PPI -8.
For CC1CC(=O)c2c(cc3c(-c4c(O)cc(O)c5c(O)c6c(cc45)OC(C)CC6=O)c(O)cc(O)c3c2O)O1 (stereo not drawn) the results were Mcl1 Noxa PPI 93*, 14-3-3 Bad inh 6, Hck Nef HTS 22, Bim-Mcl-1 0, Calb biofilm kill 10 and Mcl1 Bid PPI 47.
Screening CCCN1CCN(c2nc(-c3cccs3)nc3ccccc23)CC1 returned Mcl1 Noxa PPI 53*, 14-3-3 Bad inh -8, Hck Nef HTS 5, Bim-Mcl-1 -2, Calb biofilm kill 6 and Mcl1 Bid PPI -11.
Screening Cc1cc(Br)ccc1SCC(=O)OCC(=O)NCc1ccco1 returned Mcl1 Noxa PPI 55*, 14-3-3 Bad inh 19, Hck Nef HTS -38, Calb biofilm kill 24 and Mcl1 Bid PPI -26.
`NC(=O)C1CCCN(S(=O)(=O)c2ccc(Br)cc2)C1` (stereo not drawn) gave Mcl1 Noxa PPI 9, 14-3-3 Bad inh -5, Hck Nef HTS 5, Bim-Mcl-1 4 and Mcl1 Bid PPI 15.
For CCOC(=O)c1c[nH][nH]c1=O the results were Mcl1 Noxa PPI 16, 14-3-3 Bad inh 3, Hck Nef HTS 7, Calb biofilm kill 14 and Mcl1 Bid PPI -2.
